Measurements reported in ChEMBL document CHEMBL1932930, “Synthesis and biological assessment of novel 2-thiazolylhydrazones and computational analysis of their recognition by monoamine oxidase B” (Eur J Med Chem, 2012).

B1: Amine oxidase [flavin-containing] A (Homo sapiens) (protein)
chain: MENQEKASIAGHMFDVVVIGGGISGLSAAKLLTEYGVSVLVLEARDRVGGRTYTIRNEHVDYVDVGGAYVGPTQNRILRLSKELGIETYKVNVSERLVQYVKGKTYPFRGAFPPVWNPIAYLDYNNLWRTIDNMGKEIPTDAPWEAQHADKWDKMTMKELIDKICWTKTARRFAYLFVNINVTSEPHEVSALWFLWYVKQCGGTTRIFSVTNGGQERKFVGGSGQVSERIMDLLGDQVKLNHPVTHVDQSSDNIIIETLNHEHYECKYVINAIPPTLTAKIHFRPELPAERNQLIQRLPMGAVIKCMMYYKEAFWKKKDYCGCMIIEDEDAPISITLDDTKPDGSLPAIMGFILARKADRLAKLHKEIRKKKICELYAKVLGSQEALHPVHYEEKNWCEEQYSGGCYTAYFPPGIMTQYGRVIRQPVGRIFFAGTETATKWSGYMEGAVEAGERAAREVLNGLGKVTEKDIWVQEPESKDVPAVEITHTFWERNLPSVSGLLKIIGFSTSVTALGFVLYKYKLLPRS
B2: Amine oxidase [flavin-containing] B (Homo sapiens) (protein)
chain: MSNKCDVVVVGGGISGMAAAKLLHDSGLNVVVLEARDRVGGRTYTLRNQKVKYVDLGGSYVGPTQNRILRLAKELGLETYKVNEVERLIHHVKGKSYPFRGPFPPVWNPITYLDHNNFWRTMDDMGREIPSDAPWKAPLAEEWDNMTMKELLDKLCWTESAKQLATLFVNLCVTAETHEVSALWFLWYVKQCGGTTRIISTTNGGQERKFVGGSGQVSERIMDLLGDRVKLERPVIYIDQTRENVLVETLNHEMYEAKYVISAIPPTLGMKIHFNPPLPMMRNQMITRVPLGSVIKCIVYYKEPFWRKKDYCGTMIIDGEEAPVAYTLDDTKPEGNYAAIMGFILAHKARKLARLTKEERLKKLCELYAKVLGSLEALEPVHYEEKNWCEEQYSGGCYTTYFPPGILTQYGRVLRQPVDRIYFAGTETATHWSGYMEGAVEAGERAAREILHAMGKIPEDEIWQSEPESVDVPAQPITTTFLERHLPSVPGLLRLIGLTTIFSATALGFLAHKRGLLVRV

Legend:
[1] = substrate: NCCc1ccc(O)cc1; experiment: Activity of human recombinant MAO-A expressed in baculovirus infected BTI-TN-5B1-4 insect cells assessed as hydrogen peroxide production after 15 mins by fluorimetric method
How it was run: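 Microsomal hMAO-A (specific activity 150 nmol p-tyramine/min/mg protein), dosed to oxidize 165 pmol p-tyramine/min in controls. It was preincubated 15 min at 37 °C in 0.05 M sodium phosphate pH 7.4 with test drug, then started with 1 mM p-tyramine (final). H2O2 was read as Amplex Red/peroxidase resorufin fluorescence (ex 545/em 590) over 15 min at 37 °C, in the dark.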

[2] = substrate: NCCc1ccc(O)cc1; experiment: Activity of human recombinant MAO-B expressed in baculovirus infected BTI-TN-5B1-4 insect cells assessed as hydrogen peroxide production after 15 mins by fluorimetric method
How it was run: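 Microsomal hMAO-B (specific activity 22 nmol p-tyramine/min/mg protein), adjusted to oxidize 165 pmol p-tyramine/min in controls. It was preincubated 15 min at 37 °C with drug in 0.05 M sodium phosphate pH 7.4, then started with 1 mM p-tyramine (final). Resorufin fluorescence (ex 545/em 590) from Amplex Red/peroxidase was read over 15 min at 37 °C, in the dark. Controls used DMSO vehicle.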

Protein	Km [1]	Vmax [1]	Km [2]	Vmax [2]
B1	514 µM	0.301 µmol/min/mg		
B2			105 µM	0.0289 µmol/min/mg
